# Laboratory results as given in the M2OR odorant receptor database.
# Assays:
# Details in all cases: stereoisomer not certain
# UniProt Q8VG27 = molecular target: T1, UniProt Q8VG27
# T1 sequence (whole entry): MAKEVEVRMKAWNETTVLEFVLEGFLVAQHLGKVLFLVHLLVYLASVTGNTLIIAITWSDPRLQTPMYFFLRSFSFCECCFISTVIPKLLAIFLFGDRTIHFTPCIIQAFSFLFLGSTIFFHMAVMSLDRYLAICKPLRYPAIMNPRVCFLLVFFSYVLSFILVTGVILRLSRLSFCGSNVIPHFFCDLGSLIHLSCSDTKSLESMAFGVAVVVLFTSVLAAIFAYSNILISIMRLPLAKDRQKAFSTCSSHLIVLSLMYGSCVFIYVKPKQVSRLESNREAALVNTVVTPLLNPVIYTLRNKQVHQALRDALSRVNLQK
# In short: (§1)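 Transient luciferase assays in mammalian cell lines were common, though methods varied by source. The values come from published papers and their supplementary material, with extra details from the original authors when needed. Responsive refers to a measured signal the original authors judged statistically different from baseline, and non-responsive (inactive) to the remainder.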
# UniProt Q8VG49 = molecular target: T2, UniProt Q8VG49
# T2 sequence (whole entry): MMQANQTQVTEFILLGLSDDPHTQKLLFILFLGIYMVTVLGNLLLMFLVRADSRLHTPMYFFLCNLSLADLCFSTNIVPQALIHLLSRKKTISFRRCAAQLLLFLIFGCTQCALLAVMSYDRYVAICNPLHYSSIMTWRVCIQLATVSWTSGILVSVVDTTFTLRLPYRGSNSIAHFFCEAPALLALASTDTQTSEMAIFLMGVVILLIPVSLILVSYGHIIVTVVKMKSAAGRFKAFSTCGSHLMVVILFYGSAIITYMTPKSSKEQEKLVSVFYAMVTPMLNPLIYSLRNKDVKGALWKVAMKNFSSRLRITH
# In short: as §1
# UniProt Q8VG53 = molecular target: T3, UniProt Q8VG53
# T3 sequence (whole entry): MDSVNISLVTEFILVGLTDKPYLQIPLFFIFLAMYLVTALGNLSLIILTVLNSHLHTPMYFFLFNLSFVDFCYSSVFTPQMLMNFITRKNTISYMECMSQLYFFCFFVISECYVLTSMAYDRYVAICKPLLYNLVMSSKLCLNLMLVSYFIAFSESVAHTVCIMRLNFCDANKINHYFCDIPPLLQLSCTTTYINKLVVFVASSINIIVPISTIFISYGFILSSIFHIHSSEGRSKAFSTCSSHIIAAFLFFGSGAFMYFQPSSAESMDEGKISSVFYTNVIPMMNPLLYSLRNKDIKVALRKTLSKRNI
# In short: as §1
# UniProt Q8VG64 = molecular target: T4, UniProt Q8VG64
# T4 sequence (whole entry): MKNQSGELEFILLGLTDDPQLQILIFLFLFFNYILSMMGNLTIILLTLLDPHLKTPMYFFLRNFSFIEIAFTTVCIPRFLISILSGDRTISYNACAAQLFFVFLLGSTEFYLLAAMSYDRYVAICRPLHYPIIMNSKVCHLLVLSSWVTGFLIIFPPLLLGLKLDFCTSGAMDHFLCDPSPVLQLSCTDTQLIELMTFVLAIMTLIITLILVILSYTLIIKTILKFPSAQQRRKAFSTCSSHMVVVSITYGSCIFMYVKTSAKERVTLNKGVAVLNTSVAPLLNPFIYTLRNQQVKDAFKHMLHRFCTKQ
# In short: as §1
# UniProt Q8VG77 = molecular target: T5, UniProt Q8VG77
# T5 sequence (whole entry): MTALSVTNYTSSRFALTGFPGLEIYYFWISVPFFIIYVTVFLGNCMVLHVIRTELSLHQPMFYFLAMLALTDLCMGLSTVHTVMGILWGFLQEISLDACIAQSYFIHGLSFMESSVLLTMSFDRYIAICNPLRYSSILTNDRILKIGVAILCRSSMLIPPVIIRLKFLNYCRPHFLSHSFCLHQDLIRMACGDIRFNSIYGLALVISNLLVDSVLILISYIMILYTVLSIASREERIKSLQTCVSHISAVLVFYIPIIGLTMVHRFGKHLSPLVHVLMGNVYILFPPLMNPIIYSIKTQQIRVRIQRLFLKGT
# In short: as §1
# UniProt Q8VG96 = molecular target: T6, UniProt Q8VG96
# T6 sequence (whole entry): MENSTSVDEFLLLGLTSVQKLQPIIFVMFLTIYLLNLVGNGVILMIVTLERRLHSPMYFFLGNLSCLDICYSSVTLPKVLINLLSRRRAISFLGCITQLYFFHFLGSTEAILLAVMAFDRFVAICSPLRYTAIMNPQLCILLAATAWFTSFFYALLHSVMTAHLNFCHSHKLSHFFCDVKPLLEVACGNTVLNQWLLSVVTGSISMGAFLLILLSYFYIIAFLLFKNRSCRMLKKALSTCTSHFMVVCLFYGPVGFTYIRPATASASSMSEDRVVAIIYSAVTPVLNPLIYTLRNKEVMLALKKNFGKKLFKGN
# In short: as §1
# UniProt Q8VGB9 = molecular target: T7, UniProt Q8VGB9
# T7 sequence (whole entry): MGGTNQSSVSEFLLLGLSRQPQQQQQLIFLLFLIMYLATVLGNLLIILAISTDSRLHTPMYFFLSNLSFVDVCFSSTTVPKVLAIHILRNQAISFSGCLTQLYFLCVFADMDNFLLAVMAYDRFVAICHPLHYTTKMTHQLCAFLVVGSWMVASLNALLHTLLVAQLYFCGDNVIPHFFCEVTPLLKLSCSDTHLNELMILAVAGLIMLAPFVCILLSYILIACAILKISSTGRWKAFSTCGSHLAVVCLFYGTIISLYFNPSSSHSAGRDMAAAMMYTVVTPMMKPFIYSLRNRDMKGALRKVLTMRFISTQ
# In short: as §1
# UniProt Q8VGC6 = molecular target: T8, UniProt Q8VGC6
# T8 sequence (whole entry): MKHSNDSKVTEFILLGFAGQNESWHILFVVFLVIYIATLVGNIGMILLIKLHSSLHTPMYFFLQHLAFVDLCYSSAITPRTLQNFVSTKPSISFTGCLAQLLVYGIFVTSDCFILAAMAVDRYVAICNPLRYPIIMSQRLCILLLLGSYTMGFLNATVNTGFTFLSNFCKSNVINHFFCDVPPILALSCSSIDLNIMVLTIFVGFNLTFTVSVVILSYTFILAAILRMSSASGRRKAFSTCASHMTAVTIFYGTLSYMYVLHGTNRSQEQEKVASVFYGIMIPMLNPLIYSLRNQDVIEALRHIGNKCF
# In short: as §1
# UniProt Q8VGD7 = molecular target: T9, UniProt Q8VGD7
# T9 sequence (whole entry): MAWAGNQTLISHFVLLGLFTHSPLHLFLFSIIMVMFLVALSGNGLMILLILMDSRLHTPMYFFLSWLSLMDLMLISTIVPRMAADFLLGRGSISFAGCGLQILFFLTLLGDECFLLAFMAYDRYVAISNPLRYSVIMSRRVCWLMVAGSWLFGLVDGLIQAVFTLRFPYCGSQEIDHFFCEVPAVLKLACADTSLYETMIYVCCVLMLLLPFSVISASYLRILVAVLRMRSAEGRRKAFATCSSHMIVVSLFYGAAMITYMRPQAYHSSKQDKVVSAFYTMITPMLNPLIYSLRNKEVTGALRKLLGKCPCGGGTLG
# In short: as §1
# UniProt Q8VGH1 = molecular target: T10, UniProt Q8VGH1
# T10 sequence (whole entry): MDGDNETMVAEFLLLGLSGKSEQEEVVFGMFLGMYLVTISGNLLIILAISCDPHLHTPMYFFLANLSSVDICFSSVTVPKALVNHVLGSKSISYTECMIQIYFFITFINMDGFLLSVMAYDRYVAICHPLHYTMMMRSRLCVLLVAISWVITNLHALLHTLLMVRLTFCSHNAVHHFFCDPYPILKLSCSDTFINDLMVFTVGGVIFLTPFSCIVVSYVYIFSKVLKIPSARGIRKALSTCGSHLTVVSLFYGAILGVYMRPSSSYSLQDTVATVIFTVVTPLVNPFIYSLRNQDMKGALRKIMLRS
# In short: as §1
# UniProt Q8VGJ1 = molecular target: T11, UniProt Q8VGJ1
# T11 sequence (whole entry): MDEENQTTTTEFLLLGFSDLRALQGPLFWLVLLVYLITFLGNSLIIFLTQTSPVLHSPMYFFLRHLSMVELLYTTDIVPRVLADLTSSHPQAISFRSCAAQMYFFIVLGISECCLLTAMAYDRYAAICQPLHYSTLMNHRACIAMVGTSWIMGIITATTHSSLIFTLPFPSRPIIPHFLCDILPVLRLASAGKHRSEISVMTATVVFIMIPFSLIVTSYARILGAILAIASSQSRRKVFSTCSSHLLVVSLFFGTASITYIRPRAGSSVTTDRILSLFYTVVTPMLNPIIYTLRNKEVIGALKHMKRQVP
# In short: as §1
# UniProt Q8VGJ3 = molecular target: T12, UniProt Q8VGJ3
# T12 sequence (whole entry): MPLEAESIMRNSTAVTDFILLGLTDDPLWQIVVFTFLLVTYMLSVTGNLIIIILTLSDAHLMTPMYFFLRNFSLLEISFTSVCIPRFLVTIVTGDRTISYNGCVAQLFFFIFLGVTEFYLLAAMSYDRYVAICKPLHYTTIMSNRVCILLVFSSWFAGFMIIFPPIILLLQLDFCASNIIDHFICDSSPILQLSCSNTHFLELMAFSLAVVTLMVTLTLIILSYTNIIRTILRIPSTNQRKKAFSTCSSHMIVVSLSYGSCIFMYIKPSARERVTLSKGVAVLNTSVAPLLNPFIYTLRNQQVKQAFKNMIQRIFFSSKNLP
# In short: as §1
# UniProt Q8VGJ5 = molecular target: T13, UniProt Q8VGJ5
# T13 sequence (whole entry): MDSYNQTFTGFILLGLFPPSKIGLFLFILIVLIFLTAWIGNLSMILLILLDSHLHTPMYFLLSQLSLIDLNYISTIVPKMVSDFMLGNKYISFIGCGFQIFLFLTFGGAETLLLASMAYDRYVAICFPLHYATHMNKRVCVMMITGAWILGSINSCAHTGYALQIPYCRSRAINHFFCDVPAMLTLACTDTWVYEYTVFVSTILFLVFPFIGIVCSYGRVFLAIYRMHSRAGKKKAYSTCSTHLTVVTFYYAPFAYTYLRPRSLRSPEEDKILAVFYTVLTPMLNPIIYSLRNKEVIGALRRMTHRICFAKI
# In short: as §1
# UniProt Q8VGL0 = molecular target: T14, UniProt Q8VGL0
# T14 sequence (whole entry): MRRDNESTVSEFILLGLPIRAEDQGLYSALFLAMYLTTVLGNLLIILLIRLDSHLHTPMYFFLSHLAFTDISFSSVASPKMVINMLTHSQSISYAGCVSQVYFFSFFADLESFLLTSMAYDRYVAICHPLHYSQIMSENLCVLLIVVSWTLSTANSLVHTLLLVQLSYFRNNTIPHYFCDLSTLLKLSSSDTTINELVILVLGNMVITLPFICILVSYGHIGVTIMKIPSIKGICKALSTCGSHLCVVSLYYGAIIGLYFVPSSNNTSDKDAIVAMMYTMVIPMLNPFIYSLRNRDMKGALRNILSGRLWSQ
# In short: as §1
# UniProt Q8VGL7 = molecular target: T15, UniProt Q8VGL7
# T15 sequence (whole entry): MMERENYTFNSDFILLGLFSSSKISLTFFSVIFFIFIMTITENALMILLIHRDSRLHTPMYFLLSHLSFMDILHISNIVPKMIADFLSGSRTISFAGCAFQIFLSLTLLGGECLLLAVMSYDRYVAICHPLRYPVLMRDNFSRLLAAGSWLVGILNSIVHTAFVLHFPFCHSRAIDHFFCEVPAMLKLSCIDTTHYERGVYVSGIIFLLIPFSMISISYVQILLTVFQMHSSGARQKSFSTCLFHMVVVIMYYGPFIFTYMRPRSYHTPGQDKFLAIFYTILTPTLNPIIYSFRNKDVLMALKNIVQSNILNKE
# In short: as §1
# 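Note: active if original authors judged signal statistically different from baseline.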
SMILES,odorant receptor agonist call (UniProt Q8VG27),odorant receptor agonist call (UniProt Q8VG49),odorant receptor agonist call (UniProt Q8VG53),odorant receptor agonist call (UniProt Q8VG64),odorant receptor agonist call (UniProt Q8VG77),odorant receptor agonist call (UniProt Q8VG96),odorant receptor agonist call (UniProt Q8VGB9),odorant receptor agonist call (UniProt Q8VGC6),odorant receptor agonist call (UniProt Q8VGD7),odorant receptor agonist call (UniProt Q8VGH1),odorant receptor agonist call (UniProt Q8VGJ1),odorant receptor agonist call (UniProt Q8VGJ3),odorant receptor agonist call (UniProt Q8VGJ5),odorant receptor agonist call (UniProt Q8VGL0),odorant receptor agonist call (UniProt Q8VGL7)
CCCCCCCCCCO,inactive,inactive,inactive,inactive,inactive,inactive,inactive,active,inactive,inactive,inactive,inactive,inactive,inactive,inactive
c1ccccc1,inactive,inactive,inactive,inactive,inactive,inactive,inactive,inactive,inactive,inactive,inactive,inactive,inactive,inactive,inactive
